Laboratory results published in ChEMBL document CHEMBL1137812, “Leishmanicidal and antiplasmodial activity of constituents of Smirnowia iranica” (J Nat Prod, 2002).

Key:
Leishmania infantum [1] = assay: Antileishmanial activity against Leishmania infantum D.SCH promastigotes after 96 hrs by MTT assay; type: functional, organism-based
Method in brief: (§1)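 Promastigotes recovered from liquid-nitrogen cryopreservation were exposed to compounds for 96 h. Parasite viability was read by MTT.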

Leishmania major = assay: Antileishmanial activity against Leishmania major LV39 promastigotes after 96 hrs by MTT assay; type: functional, organism-based; conditions: LV39, 96 h; method in brief: as §1
Leishmania donovani [2] = assay: Antileishmanial activity against Leishmania donovani LV9 amastigotes infected in mouse RAW 264.7 cells after 72 hrs by MTT assay; type: functional, organism-based
Method in brief: (§2)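 RAW 264.7 macrophages infected in vitro with stationary-phase promastigotes, seeded at 1 × 10^5 cells per well in RPMI with 10% fetal calf serum and held 24 h at 37 °C for amastigote transformation. Compounds added, duplicate wells, 72 h at 37 °C. Cells lysed with 0.008% SDS, then post-lysis medium added and plates held 3-4 days at 25 °C. Recovered promastigotes quantified by MTT.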

Leishmania infantum [3] = assay: Antileishmanial activity against Leishmania infantum D.SCH amastigotes infected in mouse RAW 264.7 cells after 72 hrs by MTT assay; type: functional, organism-based; method in brief: as §2
Leishmania donovani [4] = assay: Antileishmanial activity against Leishmania donovani LV9 promastigotes after 96 hrs by MTT assay; type: functional, organism-based; conditions: LV9, 96 h; method in brief: as §1
RAW264.7 = assay: Cytotoxicity against mouse macrophage RAW264.7 cells after 48 hrs by MTT assay; type: cell-based; conditions: RAW264.7, 48 h
Method in brief: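 Noninfected RAW 264.7 cells were run in parallel with the intracellular amastigote assay and exposed to compounds for 48 h. Viable cells were quantified by MTT.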

Plasmodium falciparum = assay: Antiplasmodial activity against chloroquine-sensitive Plasmodium falciparum 3D7 after 48 hrs as reduced [3H]phenylalanine uptake
[5] = Toxicity in human erythrocytes assessed as morphological changes up to 67 uM after 48 hrs by Giemsa staining; type: cell-based; conditions: erythrocyte
[6] = Toxicity in human erythrocytes assessed as morphological changes at IC50 after 48 hrs by Giemsa staining; type: cell-based; conditions: erythrocyte
[7] = Toxicity in human erythrocytes assessed as formation of echinocytes and ghost cells at 130 to 300 uM after 48 hrs by Giemsa staining; type: cell-based; conditions: erythrocyte

Compound	IC50 (Leishmania infantum [1]) [µM]	IC50 (Leishmania major) [µM]	IC50 (Leishmania donovani [2]) [µM]	IC50 (Leishmania infantum [3]) [µM]	IC50 (Leishmania donovani [4]) [µM]	IC50 (RAW264.7) [µM]	IC50 (Plasmodium falciparum) [µM]	Activity [5]	Activity [6]	Activity [7]
C[C@@H]1[C@H](O)[C@@H](C)/C=C/C=C/C=C/C=C/C=C/C=C/C=C/[C@H](O[C@@H]2O[C@H](C)[C@@H](O)[C@H](N)[C@@H]2O)C[C@@H]2O[C@](O)(C[C@@H](O)C[C@@H](O)[C@H](O)CC[C@@H](O)C[C@@H](O)CC(=O)O[C@H]1C)C[C@H](O)[C@H]2C(=O)O [AMPHOTERICIN B]	0.02	0.03	0.04	0.04	–	–	–	–	–	–
C/C=C/C1=C(OC)C(=O)C(OC)=C(OC)C1=O	74	72	> 800	> 800	97	256	> 200	–	–	–
COc1ccc([C@@H]2COc3c(ccc(O)c3CC=C(C)C)C2)c(OC)c1O	9.2	7.9	99	109	6.9	218	10.3	Non-toxic	–	–
C/C=C/c1cc(OC)c(OC)c(O)c1OC	198	387	589	> 800	232	125	> 200	–	–	–
COc1ccc([C@@H]2COc3c(ccc4c3C=CC(C)(C)O4)C2)c(OC)c1O [GLYASPERIN H]	14.2	23.7	77	89	25.3	172	33.3	–	Non-toxic	Toxic
C/C=C/c1cc(O)c(OC)c(OC)c1	267	372	> 800	> 800	395	281	> 200	–	–	–
COc1ccc([C@@H]2COc3c(ccc4occc34)C2)c(OC)c1O [SMIRANICIN]	11.3	17.4	112	81	22.9	193	57.6	–	Non-toxic	Toxic
